Measured values taken from ChEMBL document CHEMBL1126736, “Synthesis and antiherpes virus activity of 1,5-anhydrohexitol nucleosides” (J Med Chem, 1993).
Converted amounts (≈) assume the structure as drawn.

Legend:
ESM = experiment: Inhibitory concentration required for morphologic alteration in normal cell in human embryonic skin muscle (ESM) fibroblast cell culture; assay type: functional
How it was run: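 Uninfected ESM cells in 96-well trays, examined under the microscope. The value is the minimal concentration that causes a detectable change in normal cell morphology. Tested up to 400 μg/mL. Single representative experiment.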

Cytomegalovirus [1] = experiment: Inhibitory concentration against CMV strain AD169 in human embryonic lung (HEL) cell culture; assay type: functional; conditions: Human betaherpesvirus 5
How it was run: (§1)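 Plaque-reduction assay in human embryonic lung (HEL) cells grown in 96-well trays. The value is the concentration that reduces virus plaque formation by 50%. Single representative experiment.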

CCRF-CEM = experiment: Inhibitory concentration required to reduce the growth of human CEM cells by 50%; assay type: functional, cell-based
How it was run: (§2)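 Cytostatic assay. The value is the concentration that reduces the growth (viability) of the cells by 50%.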

L1210 = experiment: Inhibitory concentration required to reduce the growth of murine L1210 cells by 50%; assay type: functional, cell-based; conditions: Mus musculus; how it was run: as §2
Human alphaherpesvirus 3 [2] = experiment: Inhibitory concentration against VZV strain YS in human embryonic lung (HEL) cell culture; assay type: functional
MOLT-4 = experiment: Inhibitory concentration required to reduce the growth of human MOLT-4 cells by 50%; assay type: functional, cell-based; how it was run: as §2
Human alphaherpesvirus 3 [3] = experiment: (§3) Inhibitory concentration against TK-VZV strain YS-R in human embryonic lung (HEL) cell culture; assay type: functional; how it was run: as §1
[4] = test system: Vesicular stomatitis virus; experiment: Inhibitory concentration against VSV in human embryonic skin muscle (ESM) fibroblast cell culture; assay type: functional
Human alphaherpesvirus 2 [5] = experiment: Inhibitory concentration against HSV type 2 strain G in human embryonic skin muscle (ESM) fibroblast cell culture; assay type: functional
How it was run: (§4)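 Assay in human embryonic skin-muscle (ESM) cells grown in 96-well trays. The value is the concentration that reduces virus-induced cytopathicity by 50%. Single representative experiment.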

Human alphaherpesvirus 2 [6] = experiment: Inhibitory concentration against HSV type 2 strain 196 in human embryonic skin muscle (ESM) fibroblast cell culture; assay type: functional; how it was run: as §4
[7] = test system: Human immunodeficiency virus 1; experiment: Inhibitory concentration required to achieve 50% protection of MT-4 cells against cytopathicity of […]; assay type: functional, organism-based; conditions: Human immunodeficiency virus 1, MT4
How it was run: (§5)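 MT-4 cells infected with HIV-1 (strain III_B) or HIV-2 (strain ROD). The value is the concentration that protects the cells from virus cytopathicity by 50%.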

Human alphaherpesvirus 2 [8] = experiment: Inhibitory concentration against HSV type 2 strain Lyons in human embryonic skin muscle (ESM) fibroblast cell culture; assay type: functional; how it was run: as §4
FM3A = experiment: Inhibitory concentration required to reduce the growth of murine FM3A cells by 50%; assay type: functional, cell-based; conditions: Mus musculus; how it was run: as §2
Vaccinia virus = experiment: Inhibitory concentration against VV in human embryonic skin muscle (ESM) fibroblast cell culture; assay type: functional; conditions: Orthopoxvirus vaccinia
Human alphaherpesvirus 3 [9] = experiment: Inhibitory concentration against VZV strain OKA in human embryonic lung (HEL) cell culture; assay type: functional
Human alphaherpesvirus 3 [10] = experiment: Inhibitory concentration against TK-VZV strain 07-1 in human embryonic lung (HEL) cell culture; assay type: functional
HEL = experiment: Inhibitory concentration required to inhibit cell growth by 50% in human embryonic lung (HEL) cell culture; assay type: functional
How it was run: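 Uninfected HEL cells grown in 96-well trays. The value is the concentration that reduces cell growth by 50%. Single representative experiment.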

Human alphaherpesvirus 1 [11] = experiment: Inhibitory concentration against HSV type 1 strain F in human embryonic skin muscle (ESM) fibroblast cell culture; assay type: functional; how it was run: as §4
Human alphaherpesvirus 1 [12] = experiment: Inhibitory concentration against HSV type 1 strain KOS in human embryonic skin muscle (ESM) fibroblast cell culture; assay type: functional
Cytomegalovirus [13] = experiment: Inhibitory concentration against CMV strain Davis in human embryonic lung (HEL) cell culture; assay type: functional; conditions: Human betaherpesvirus 5; how it was run: as §1
MT4 = experiment: Inhibitory concentration required to reduce the growth of human MT-4 cells by 50%; assay type: functional, cell-based; how it was run: as §2
Human alphaherpesvirus 1 [14] = experiment: Inhibitory concentration against TK-HSV type 1 strain B2006 in human embryonic skin muscle (ESM) fibroblast cell culture; assay type: functional; how it was run: as §4
[15] = test system: Human immunodeficiency virus 2; experiment: Inhibitory concentration required to achieve 50% protection of MT-4 cells against cytopathicity of […]; assay type: functional, organism-based; conditions: Human immunodeficiency virus 2, MT4; how it was run: as §5
Human alphaherpesvirus 1 [16] = experiment: Inhibitory concentration against HSV type 1 strain Mc Intyre in human embryonic skin muscle (ESM) fibroblast cell culture; assay type: functional; how it was run: as §4
Human alphaherpesvirus 3 [17] = experiment: as §3; assay type: functional; remark: listed apart in the source

Row | Structure (SMILES) | MIC (ESM) [µg/mL] | MIC (Cytomegalovirus [1]) [µg/mL] | IC50 (CCRF-CEM) [µg/mL] | IC50 (L1210) [µg/mL] | MIC (Human alphaherpesvirus 3 [2]) [µg/mL] | IC50 (MOLT-4) [µg/mL] | MIC [4] [µg/mL] | MIC (Human alphaherpesvirus 2 [5]) [µg/mL] | MIC (Human alphaherpesvirus 2 [6]) [µg/mL] | MIC (Human alphaherpesvirus 2 [8]) [µg/mL] | MIC (Vaccinia virus) [µg/mL] | MIC (Human alphaherpesvirus 3 [9]) [µg/mL] | MIC (Human alphaherpesvirus 3 [10]) [µg/mL] | MIC (HEL) [µg/mL] | MIC (Human alphaherpesvirus 1 [11]) [µg/mL] | MIC (Human alphaherpesvirus 1 [12]) [µg/mL] | MIC (Cytomegalovirus [13]) [µg/mL] | MIC (Human alphaherpesvirus 1 [14]) [µg/mL] | MIC (Human alphaherpesvirus 1 [16]) [µg/mL] | MIC (Human alphaherpesvirus 3 [17]) [µg/mL] | also measured
1 | Nc1ncnc2c1ncn2[C@@H]1CO[C@H](CO)[C@@H](O)C1 | > 400 | > 10 | > 100 | > 100 | 4 (≈ 15.1 µM) | > 100 | > 200 | 7 (≈ 26.4 µM) | 0.04 (≈ 0.151 µM) | 1 (≈ 3.77 µM) | 40 (≈ 151 µM) | 4 (≈ 15.1 µM) | 10 (≈ 37.7 µM) | > 50 | 4 (≈ 15.1 µM) | 7 (≈ 26.4 µM) | > 10 | 150 (≈ 565 µM) | 20 (≈ 75.4 µM) | – | MIC (Human alphaherpesvirus 3 [3]): 3.2 µg/mL (≈ 12.1 µM); IC50 [7]: > 4 µg/mL; IC50 (FM3A): 97.5 µg/mL (≈ 368 µM); IC50 (MT4): 12.5 µg/mL (≈ 47.1 µM); IC50 [15]: > 4 µg/mL
2 | O=c1[nH]c(=O)n([C@H]2C[C@H](O)[C@@H](CO)O2)cc1I [IDOXURIDINE] | > 400 | – | – | – | 0.4 (≈ 1.13 µM) | – | > 400 | 0.2 (≈ 0.565 µM) | 0.2 (≈ 0.565 µM) | 0.2 (≈ 0.565 µM) | 0.7 (≈ 1.98 µM) | 0.17 (≈ 0.48 µM) | 4 (≈ 11.3 µM) | > 50 | 0.2 (≈ 0.565 µM) | 0.2 (≈ 0.565 µM) | – | 70 (≈ 198 µM) | 1 (≈ 2.82 µM) | 4 (≈ 11.3 µM) | –
3 | Nc1nc2c(ncn2COCCO)c(=O)[nH]1 [ACYCLOVIR] | – | – | – | – | – | – | > 400 | 0.02 (≈ 0.0888 µM) | 2 (≈ 8.88 µM) | 0.7 (≈ 3.11 µM) | > 400 | – | – | > 200 | 0.4 (≈ 1.78 µM) | 0.02 (≈ 0.0888 µM) | – | 70 (≈ 311 µM) | 0.7 (≈ 3.11 µM) | – | –
4 | Nc1nc2c(ncn2COC(CO)CO)c(=O)[nH]1 [GANCICLOVIR] | – | 3 (≈ 11.8 µM) | – | – | 0.072 (≈ 0.282 µM) | – | > 400 | 0.004 (≈ 0.0157 µM) | 0.02 (≈ 0.0784 µM) | 0.02 (≈ 0.0784 µM) | 70 (≈ 274 µM) | 0.02 (≈ 0.0784 µM) | 0.1 (≈ 0.392 µM) | 85 (≈ 333 µM) | 0.007 (≈ 0.0274 µM) | 0.004 (≈ 0.0157 µM) | 6.2 (≈ 24.3 µM) | 2 (≈ 7.84 µM) | 0.001 (≈ 0.00392 µM) | 0.9 (≈ 3.53 µM) | –
5 | Nc1ccn(C2COC(CO)C(O)C2)c(=O)n1 (stereo not drawn) | > 400 | 0.64 (≈ 2.65 µM) | 1.4 (≈ 5.8 µM) | 29 (≈ 120 µM) | 0.27 (≈ 1.12 µM) | 0.87 (≈ 3.61 µM) | > 400 | 0.04 (≈ 0.166 µM) | 0.02 (≈ 0.0829 µM) | 0.02 (≈ 0.0829 µM) | 2 (≈ 8.29 µM) | 0.04 (≈ 0.166 µM) | 0.75 (≈ 3.11 µM) | 2 (≈ 8.29 µM) | 1 (≈ 4.15 µM) | 0.7 (≈ 2.9 µM) | 0.75 (≈ 3.11 µM) | 4 (≈ 16.6 µM) | 2 (≈ 8.29 µM) | 0.64 (≈ 2.65 µM) | IC50 [7]: > 0.8 µg/mL; IC50 (FM3A): 28 µg/mL (≈ 116 µM); IC50 (MT4): 1.1 µg/mL (≈ 4.56 µM); IC50 [15]: > 0.8 µg/mL
6 | O=c1[nH]c(=O)n(C2COC(CO)C(O)C2)cc1I (stereo not drawn) | > 400 | > 10 | > 100 | > 100 | > 100 | > 100 | > 200 | 0.07 (≈ 0.19 µM) | 0.07 (≈ 0.19 µM) | 0.07 (≈ 0.19 µM) | > 200 | > 100 | > 100 | > 50 | 0.07 (≈ 0.19 µM) | 0.07 (≈ 0.19 µM) | > 10 | > 200 | 0.07 (≈ 0.19 µM) | > 100 | IC50 [7]: > 100 µg/mL; IC50 (FM3A): > 100 µg/mL; IC50 (MT4): > 100 µg/mL; IC50 [15]: > 100 µg/mL
7 | Nc1nc(O)c2ncn([C@@H]3CO[C@H](CO)[C@@H](O)C3)c2n1 | > 400 | 1.5 (≈ 5.33 µM) | 21 (≈ 74.7 µM) | 5.4 (≈ 19.2 µM) | 0.1 (≈ 0.356 µM) | 14 (≈ 49.8 µM) | > 2 | 0.1 (≈ 0.356 µM) | 0.02 (≈ 0.0711 µM) | 0.01 (≈ 0.0356 µM) | 7 (≈ 24.9 µM) | 0.9 (≈ 3.2 µM) | 4 (≈ 14.2 µM) | 20 (≈ 71.1 µM) | 0.2 (≈ 0.711 µM) | 0.2 (≈ 0.711 µM) | 1.2 (≈ 4.27 µM) | 20 (≈ 71.1 µM) | 0.7 (≈ 2.49 µM) | 2.8 (≈ 9.95 µM) | IC50 [7]: > 4 µg/mL; IC50 (FM3A): 12.3 µg/mL (≈ 43.7 µM); IC50 (MT4): 21 µg/mL (≈ 74.7 µM); IC50 [15]: > 4 µg/mL
8 | Cc1cn(C2COC(CO)C(O)C2)c(=O)[nH]c1=O (stereo not drawn) | > 400 | > 10 | > 100 | > 100 | > 100 | > 100 | > 400 | 150 (≈ 585 µM) | 40 (≈ 156 µM) | 20 (≈ 78 µM) | > 400 | > 100 | > 100 | > 50 | 40 (≈ 156 µM) | 40 (≈ 156 µM) | > 10 | > 400 | 7 (≈ 27.3 µM) | 100 (≈ 390 µM) | IC50 [7]: 36 µg/mL (≈ 140 µM); IC50 (FM3A): > 100 µg/mL; IC50 (MT4): > 100 µg/mL; IC50 [15]: > 100 µg/mL
9 | O=c1[nH]c(=O)n([C@H]2C[C@H](O)[C@@H](CO)O2)cc1/C=C/Br [BRIVUDINE] | > 400 | > 100 | – | – | 0.0015 (≈ 0.0045 µM) | – | > 200 | 10 (≈ 30 µM) | 300 (≈ 901 µM) | 70 (≈ 210 µM) | 2 (≈ 6 µM) | 0.0007 (≈ 0.0021 µM) | 8 (≈ 24 µM) | > 200 | 0.004 (≈ 0.012 µM) | 0.004 (≈ 0.012 µM) | > 100 | > 400 | 0.02 (≈ 0.06 µM) | 30 (≈ 90.1 µM) | –
